From PubChem
Myeloid diff MLP – myeloid differentiation induction; AID 624256; hit rate 1% among 360,000; ER-HoxA9 myeloid progenitors, lysozyme-GFP differentiation, flow cytometry; calls only at 10 µM;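 active means normalized GFP-positive differentiation at or above the plate's own cutoff, the solvent-only control mean plus 3 SD; inconclusive means no clear call, values can overlap the other calls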;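 further: cells exposed to compound for four days before flow analysis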
T cell modulator – modulates CD8 T cell binding to vesicles. 2C CD8+ T cell-vesicle binding, flow cytometry; stronger effect = lower value. hit rate 0.068% among 330,000. AID 2052. response (vesicle binding), % at 7 µM;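 active means response, share of CD8 T cells binding vesicles, and their 90th percentile fluorescence all below set limits, cut at about 80% in these data, passing the limit was not always enough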;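 further: values below 100% mean blocked vesicle binding to the CD8+ T cells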
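material = purified 2C TCR transgenic mouse naive CD8+ T cells | controls = Unloaded micro-vesicles (low), QL9 vesicles with 0.7% DMSO (high) | detection = cytometric PE anti-B7-1 and Alexa647 anti-CD8 signals after 1% paraformaldehyde fixation | incubation = binding step 1.5 h, 37 °C, antibody labelling 20 min, ice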
Vif inh – HIV Vif inhibition; inhibition, % at 7.49 µM; HEK293T cells, Vif self-association by quenched fluorescence, imaging, 24 h; AID 602346; hit rate 0.35% among 340,000; in the data active means inhibition above about 50%, passing the limit was not always enough; inconclusive means no clear call, values can overlap the other calls; inactive means below about 31%
CASP6 VEID inh – caspase-6 (human) enzyme inhibition; inhibition, % at 12.5 µM; purified caspase-6, Z-VEID-R110 cleavage fluorescence; P55212; hit rate 0.53% among 350,000;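 active means mean inhibition across replicates at least about 35%, with every replicate also reaching that limit, limit read from the data; inconclusive means only one of the two criteria met; inactive means neither criterion met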;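 further: 0% = median of neutral control wells and 100% = no fluorescence left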
Target sequence (P55212 24-179 limits assumed): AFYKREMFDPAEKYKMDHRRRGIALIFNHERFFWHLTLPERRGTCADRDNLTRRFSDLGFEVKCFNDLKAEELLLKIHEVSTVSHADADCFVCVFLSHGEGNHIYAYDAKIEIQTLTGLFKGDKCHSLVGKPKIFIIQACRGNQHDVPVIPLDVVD
Target sequence (P55212 194-293 limits assumed): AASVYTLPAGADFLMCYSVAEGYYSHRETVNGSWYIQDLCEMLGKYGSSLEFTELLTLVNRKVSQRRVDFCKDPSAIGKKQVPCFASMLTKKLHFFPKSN
* marks the source's active call; other numbers are inactive results; i = inactive; ? = inconclusive; / = not tested or not shown; + = active, no number. This is a sample that favours compounds with a hit; in the whole collection about 1.4% have one here.

SMILES	Myeloid diff MLP	T cell modulator	Vif inh	CASP6 VEID inh
COC(=O)C[C@@H]1CC[C@@H]2[C@@H](COc3ccc(NC(=O)Nc4cc(C)cc(C)c4)cc3C(=O)N2C)O1	/	/	/	1
CCC(CO)[n+]1c(C)cc(/C=C2\Sc3ccccc3N2Cc2ccccc2)cc1C (configuration not stated)	+	i	/	-5
Cc1cccc2cc3c(N)c(C(=O)N4CCc5ccccc54)sc3nc12	+	183	11	2
CC(=O)Oc1cc2c(cc1OC(C)=O)C(=O)CCCC2	i	/	57*	9
CCc1ccc(-c2cc(C)no2)cc1S(=O)(=O)N1CCN(c2ccc(F)cc2)CC1	+	435	-7	-1
CC(C)C#Cc1cnc2c(c1)C(=O)N([C@H](C)CO)C[C@H](C)[C@H](CN(C)Cc1cccc(F)c1)O2	/	/	/	2
O=C(Nc1nccs1)c1cn(-c2ccccc2)nc1-c1ccncc1	+	151	-3	-2
CC(C)(C)c1nc(CN2CCOCC2)ccc1O	i	i	4	/
Cc1cc(C)n2c(=O)c3ccc(Cl)cc3nc2c1C#N	i	254	-7	3
COc1ccc(OC)c(NC(=O)COC(=O)c2cc3c(s2)CCC3)c1	i	215	1	34
COc1ccc(NC(=O)N[C@@H]2CC[C@@H](CCNS(=O)(=O)c3ccccc3F)O[C@@H]2CO)cc1	/	/	/	2
CCC(=O)Nc1ccc2c(c1)C(=O)N(C)[C@H]1CC[C@@H](CC(=O)N[C@@H](C)c3ccccc3)O[C@H]1CO2	/	/	/	0
O=C(NCCc1ccc(F)cc1)c1cccc2c1C(=O)c1ccc(N3CCC(Cc4ccccc4)CC3)cc1S2(=O)=O	+	280	3	/
COc1ccccc1OCC(=O)Nc1sc2c(c1C(=O)NCC1CCCO1)CCC2 (configuration not stated)	+	/	/	/
COc1cc(OC)cc(C(=O)N2CCC(n3c(C)nc4cc(F)ccc43)CC2)c1	+	419	-3	/
CCN(CC)c1ccc2cc(-c3nc(-c4cc5ccccc5oc4=O)cs3)c(=O)oc2c1	+	/	3	-2
COc1ccc(Cl)cc1NC(=O)C1CC(=O)N(C2CCCCC2)C1 (configuration not stated)	+	0	/	6
COc1ccc(S(=O)(=O)N[C@H]2CC[C@@H](CCn3cc(-c4ccccc4F)nn3)O[C@H]2CO)cc1	/	/	/	-1
C[C@H](CO)N1C[C@H](C)[C@@H](CN(C)CC2CC2)Oc2cc(-c3cccc(C#N)c3)ccc2S1(=O)=O	/	/	/	0
COCC(=O)Nc1ccc2c(c1)C(=O)N(C)C[C@@H](OC)[C@H](C)CN(Cc1cccc(F)c1)[C@@H](C)CO2	/	/	/	2
CN(C)CCCNC(=O)[C@H]1[C@H](CO)[C@H]2Cn3c(ccc(-c4ccncc4)c3=O)[C@@H]1N2C(=O)CC1CC1	/	/	/	-37
O=C(CC1CC1)N1[C@@H](CO)[C@@H]2c3ccccc3N(S(=O)(=O)c3ccc(F)cc3)C[C@@H]21	/	/	/	1
Cc1c(C(=O)NCc2ccccn2)oc2ccc(S(=O)(=O)N3CCOCC3)cc12	i	270	86*	/
CC(=O)N1CCCc2cc(S(=O)(=O)CCC(=O)N3CCN(c4cccc(C)c4)C(C)C3)ccc21 (configuration not stated)	i	i	5	23
C[C@H]1CN([C@@H](C)CO)C(=O)c2cccc(NC(=O)Nc3ccc4c(c3)OCO4)c2O[C@@H]1CN(C)C	/	/	/	4
SMILES	Myeloid diff MLP	T cell modulator	Vif inh	CASP6 VEID inh
O=C1C(=Cc2cn(-c3ccccc3)nc2-c2ccc(OCc3ccc(Cl)cc3)cc2)SC(=S)N1CCS(=O)(=O)O	i	/	3	46*
CN(C)CCCN(C(=O)c1ccc([N+](=O)[O-])s1)c1nc2cc3c(cc2s1)OCCO3	i	293	6	84*
CCOC(=O)C1=C(COC(=O)/C=C/c2ccco2)NC(=O)NC1C (configuration not stated)	i	473	-9	61*
COc1ccc2c3c(n(C)c2c1)[C@@H](CO)N(Cc1ccccc1Cl)CC31CCN(C(C)=O)CC1	/	/	/	5
CC(C)NC(=O)Nc1ccc2c(c1)C(=O)N([C@H](C)CO)C[C@H](C)[C@H](CN(C)S(C)(=O)=O)OCCCC[C@H](C)O2	/	/	/	0
COc1cc(O)c(C(CC(=O)N2CCCC2)c2ccc(N(C)C)cc2)c(OC)c1 (configuration not stated)	i	321	74*	/
O=C(O)c1ccccc1/C=N/NC(=O)c1cc(-c2ccco2)nc2ccccc12	i	74	3	61*
Cc1cc(C)c2c(c1)NC(C(=O)O)C1CC=CC21 (configuration not stated)	+	76	13	64*
COc1ccc(C(=O)NNC(=S)NC(=O)c2cccs2)cc1	i	480	0	-4
S=c1[nH]nc(-c2ccco2)n1/N=C/C=C/c1ccco1	i	274	6	70*
Cc1ccc(OCC(=O)c2cc(C)c(C)cc2C)c([N+](=O)[O-])n1	i	260	-7	/
CC(C)(C)CC(C)(C)SSc1n[nH]c(=S)s1	i	/	2	37*
CC(C)OC(=O)c1sc2nc(-c3ccccc3)ccc2c1N	i	276	?	1
CC[C@]12c3[nH]c4cc(CCC(=O)N(C)C)ccc4c3CCN1C(=O)[C@@H](CC(=O)NCCc1ccccn1)C[C@@H]2C(=O)N1CCN(C(=O)c2ccco2)CC1	+	/	/	-35
C#CCOCCOCCOCCNc1nc(N2CCN(C(=O)CCCCCCCCCCNC(=O)Cn3cc(CCCCCN)nn3)CC2)nc(N2CCN(C(=O)CCCCCCCCCCNC(=O)[C@H]([C@@H](C)CC)n3cc(CCCCN=C(N)N)nn3)CC2)n1	i	529	104*	/
CN(C)S(=O)(=O)c1ccc(C(=O)Nc2ccccc2OC(F)(F)C(F)F)cc1	+	/	-6	2
COCC(=O)Nc1ccc2c(c1)[C@H]1C[C@@H](CC(=O)N3CCc4ccccc4C3)O[C@@H](CO)[C@H]1O2	/	/	/	0
O=C(c1ccccn1)N1CC(=O)N2[C@H](CO)[C@@H](c3ccc(C#Cc4ccccc4)cc3)[C@@H]2C1	/	/	/	-3
CCN(CC)c1nc2cc(OC)ccc2cc1C#N	+	595	/	/
C#CCOCCOCCOCCNc1nc(N2CCOCC2)nc(N2CCN(C(=O)CCCCCCCCCCNC(=O)[C@@H]([C@H](C)CC)n3cc(CCCCCN)nn3)CC2)n1	+	283	4	-5
CN1C(=O)c2cc(NC(=O)c3cccc(F)c3)ccc2OC[C@@H]2O[C@@H](CC(=O)N3CCc4ccccc4C3)CC[C@H]21	/	/	/	56*
CCN(CC)c1ccc(C(=O)NN)cc1	+	202	-3	3
COc1ccc2nc3ccccc3nc2c1NC(=O)c1ccc(Cl)cc1	i	322	106*	/
CC(=O)c1c(C)oc2ccc(NS(=O)(=O)c3ccc(C)cc3)cc12	i	383	2	0
COc1ccc(C(=O)NC2CC3CCCC(C2)N3Cc2ccccc2)cc1OC (configuration not stated)	i	548	52*	-3
SMILES	Myeloid diff MLP	T cell modulator	Vif inh	CASP6 VEID inh
CO[C@H]1CN(C)C(=O)c2ccc(NC(C)=O)cc2OC[C@@H](C)N(CC2CCCCC2)C[C@H]1C	/	/	/	-2
CC[C@]12c3[nH]c4ccccc4c3CCN1C(=O)C(CC(=O)NCCCn1ccnc1)C[C@@H]2C(=O)N1CCN(C(=O)C2CC2)CC1 (some centres not stated)	+	210	/	-41
CCOc1ccc(N(CC(=O)NCCc2ccccc2)C(=O)CCC(=O)Nc2cc(C)ccn2)cc1	+	186	-8	0
CC(=O)Nc1cccc(-c2ccnc3c2CC(C(=O)NCc2cccc(Cl)c2)O3)c1 (configuration not stated)	+	/	-11	1
CCOC(=O)N1CCN(C(=O)CN(C2CCCCC2)S(=O)(=O)c2ccc(Cl)cc2)CC1	+	571	2	5
O=C(O)COn1c(-c2ccccc2)nc2ccc([N+](=O)[O-])cc21	i	200	-9	43*
